One assay relates to E. coli MG1655 cells. Put plainly: Bacterial TUNEL assay. The assay is classed as cell-based. Particulars: highest concentration tested, 1.5 hours. The method in brief:
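E. coli MG1655 grown as for MIC testing: overnight culture diluted 1:100 in Mueller Hinton broth, grown to OD600 0.08–0.1, then exposed to peptide for 1.5 h. Cells pelleted and resuspended in 1× PBS. TdT labels 3′-OH ends with fluorescein-dUTP; TOTO-3 counterstains DNA. Flow cytometry (488 nm FITC, 633 nm APC; 50,000 events). TUNEL-positive expressed as fraction of TOTO-3-positive cells, normalized to DMSO-treated cells.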

Another assay deals with protein-free HJ DNA. Briefly: Non-competitive HJ band shift. The assay is classed as binding.

Consider four substances from PMC3646928 (Peptides, 2013).

WRWYCR returned a TUNEL-positive cells with E. coli MG1655 cells of 75.6 ± 2.2%.

Consider WYCRGGRCYW, for which the “shift of protein-free HJ DNA in EMSA (specific shift)” value (“shift of protein-free HJ DNA in EMSA” below) in the assay with protein-free HJ DNA is “Neither WRWYGGYWRW nor WYCRGGRCYW caused specific shifts at low peptide concentrations”.

For the substance WRWYGGYWRW, the “shift of protein-free HJ DNA in EMSA” value in the assay on protein-free HJ DNA is “Neither WRWYGGYWRW nor WYCRGGRCYW caused specific shifts at low peptide concentrations”.

Turning to KWWRGGRWWK, the “shift of protein-free HJ DNA in EMSA” value with protein-free HJ DNA is “caused a change in the mobility of protein-free HJ DNA similar to shifts seen with (WRWYCR)2”.
